According to ChEMBL document CHEMBL4043075, “Development of Fluorinated Analogues of Perhexiline with Improved Pharmacokinetic Properties and Retained Efficacy” (J Med Chem, 2017):
Each block holds one compound with its values, some of them ahead of it. Active and inactive are the calls of the source. No cut-off for these calls is given here.

Legend:
[1] = Stability of the compound in pH 7.4 PBS buffer at 37 degC after 1 hr; format: physicochemical; details: pH 7.4, 1 h
In short: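 Compound incubated 1 h in pH 7.4 PBS at 37 °C, then checked for decomposition.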

[2] = Half life in human liver microsomes at 3 uM up to 45 mins in presence of NADPH by LC-MS/MS analysis; format: ADME, microsome
[3] = Half life in Sprague-Dawley rat liver microsomes at 3 uM up to 45 mins in presence of NADPH by LC-MS/MS analysis; format: ADME, microsome
[4] = target: T1, Carnitine O-palmitoyltransferase 1, muscle isoform (Rattus norvegicus, UniProt Q63704); experiment: Inhibition of Wistar rat heart mitochondrial CPT-1 assessed as reduction in conversion of palmitoyl CoA and L-carnitine into palmitoylcarnitine preincubated for 3 mins followed by L-carnitine and palmitoyl CoA addition measured for 3.5 mins by spectrophotometric analysis
T1 sequence (Q63704 whole entry): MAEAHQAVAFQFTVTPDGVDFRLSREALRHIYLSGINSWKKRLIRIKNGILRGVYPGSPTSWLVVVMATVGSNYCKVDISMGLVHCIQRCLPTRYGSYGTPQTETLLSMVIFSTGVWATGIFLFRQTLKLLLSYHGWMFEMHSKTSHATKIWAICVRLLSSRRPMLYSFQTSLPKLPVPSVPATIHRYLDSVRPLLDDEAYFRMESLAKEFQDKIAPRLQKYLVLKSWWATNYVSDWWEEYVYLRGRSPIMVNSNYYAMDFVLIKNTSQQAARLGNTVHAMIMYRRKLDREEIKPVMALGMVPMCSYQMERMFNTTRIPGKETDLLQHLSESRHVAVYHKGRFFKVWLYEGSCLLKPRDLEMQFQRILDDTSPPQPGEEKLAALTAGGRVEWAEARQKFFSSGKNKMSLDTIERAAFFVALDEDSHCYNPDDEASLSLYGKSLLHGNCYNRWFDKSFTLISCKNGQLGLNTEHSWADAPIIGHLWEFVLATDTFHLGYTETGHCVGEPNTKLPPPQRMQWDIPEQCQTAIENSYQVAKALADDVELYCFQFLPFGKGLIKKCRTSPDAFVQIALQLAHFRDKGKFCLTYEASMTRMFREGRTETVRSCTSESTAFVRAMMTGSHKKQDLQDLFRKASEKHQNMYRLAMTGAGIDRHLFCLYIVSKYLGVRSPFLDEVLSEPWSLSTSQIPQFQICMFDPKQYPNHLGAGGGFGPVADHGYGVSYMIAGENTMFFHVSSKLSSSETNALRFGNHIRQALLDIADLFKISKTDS

CYP2D6 = CYP2D6 (Homo sapiens, UniProt P10635); experiment: Drug metabolism assessed as human CYP2D6-mediated compound degradation by measuring half life at 5 uM up to 45 mins in presence of NADPH by LC-MS/MS analysis; format: ADME
CYP2D6, sequence (P10635 whole entry): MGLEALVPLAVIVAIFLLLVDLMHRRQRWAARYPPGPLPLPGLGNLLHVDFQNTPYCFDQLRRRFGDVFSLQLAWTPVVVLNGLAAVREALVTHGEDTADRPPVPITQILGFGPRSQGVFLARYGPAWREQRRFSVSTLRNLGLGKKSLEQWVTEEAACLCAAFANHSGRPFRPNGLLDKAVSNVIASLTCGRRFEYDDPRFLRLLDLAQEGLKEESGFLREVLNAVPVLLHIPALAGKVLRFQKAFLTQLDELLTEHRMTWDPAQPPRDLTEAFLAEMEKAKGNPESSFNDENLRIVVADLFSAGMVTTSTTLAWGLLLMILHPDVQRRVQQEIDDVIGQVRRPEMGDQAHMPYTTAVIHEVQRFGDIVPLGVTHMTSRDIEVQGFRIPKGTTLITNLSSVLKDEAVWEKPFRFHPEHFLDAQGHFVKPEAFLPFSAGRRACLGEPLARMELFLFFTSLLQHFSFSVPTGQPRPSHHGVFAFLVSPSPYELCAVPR

[5] = Plasma concentration in Sprague-Dawley rat at 10 mg/kg, po administered via gavage every 24 hrs measured at 2 hrs post last dose by LC-MS/MS analysis; format: ADME, organism-based
In short: (§1)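 Male Sprague-Dawley rats, daily oral dosing at 10 mg/kg. Plasma sampled at 1, 2, 4, 8 and 24 h after dosing, n = 3 per timepoint. Myocardium measured at 1 and 8 h. Myocardium:plasma ratio taken from drug concentration.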

[6] = Plasma concentration in Sprague-Dawley rat at 10 mg/kg, po administered via gavage every 24 hrs measured at 1 hr post dose by LC-MS/MS analysis; format: ADME, organism-based; in short: as §1
[7] = Plasma concentration in BALB/c mouse at 10 mg/kg, po administered via gavage every 24 hrs for 7 days measured 4 hrs post last dose by LC-MS/MS analysis; format: ADME, organism-based
In short: (§2)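 Male BALB/c mice, daily oral gavage at 10 mg/kg. Plasma and myocardium sampled 1, 4, 8 and 24 h after dosing, n = 3 per timepoint. […] Myocardium:plasma ratios taken from drug concentration or from AUC. Student's t-test used.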

[8] = Ratio of drug level in myocardium to plasma in BALB/c mouse at 10 mg/kg, po administered via gavage every 24 hrs for 7 days measured 8 hrs post last dose by LC-MS/MS analysis; format: ADME, organism-based; details: myocardium and plasma; in short: as §2
[9] = Drug uptake in BALB/c mouse myocardium at 10 mg/kg, po administered via gavage every 24 hrs for 7 days measured 1 hr post last dose by LC-MS/MS analysis; format: ADME, organism-based; details: read-out: Drug uptake; in short: as §2
[10] = Ratio of drug level in myocardium to plasma in BALB/c mouse at 10 mg/kg, po administered via gavage every 24 hrs for 7 days measured 1 hr post last dose by LC-MS/MS analysis; format: ADME, organism-based; details: myocardium and plasma; in short: as §2
[11] = Ratio of AUC (0 to 24 hrs) in myocardium to plasma in BALB/c mouse at 10 mg/kg, po administered via gavage every 24 hrs for 7 days measured post last dose by LC-MS/MS analysis; format: ADME, organism-based; details: myocardium and plasma, read-out: Ratio AUC; in short: as §2
[12] = Plasma concentration in BALB/c mouse at 10 mg/kg, po administered via gavage every 24 hrs for 7 days measured 8 hrs post last dose by LC-MS/MS analysis; format: ADME, organism-based; in short: as §2
[13] = Ratio of drug level in myocardium to plasma in Sprague-Dawley rat at 10 mg/kg, po administered via gavage every 24 hrs measured at 1 hr post dose by LC-MS/MS analysis; format: ADME, organism-based; details: myocardium and plasma; in short: as §1
[14] = AUC (0 to 24 hrs) in BALB/c mouse myocardium at 10 mg/kg, po administered via gavage every 24 hrs for 7 days measured post last dose by LC-MS/MS analysis; format: ADME, organism-based; set-up: time < 24 hr, dose 10 mg/kg, route oral; in short: as §2
Heart [15] = experiment: Cardioprotective activity in Langendorff perfused C57BL/6 mouse heart assessed as increase in cardiac contractility at 2 uM perfused for 30 mins in presence of high fat relative to control; format: functional
In short: (§3)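 Isolated C57BL/6 hearts (25-30 g) retrogradely perfused at constant 80 mmHg, 37 °C, 95% O2/5% CO2, with modified Krebs containing 1.2 mM sodium palmitate conjugated to 3% BSA. After 10 min stabilisation, 30 min perfusion with control buffer or compound at 2 or 10 µM. LVdP/dt max and min derived from LV pressure over 40 min; mean ± SEM, n = 12-19, 1-way ANOVA with Bonferroni.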

[16] = Drug uptake in Sprague-Dawley rat myocardium at 10 mg/kg, po administered via gavage every 24 hrs measured at 8 hrs post last dose by LC-MS/MS analysis; format: ADME, organism-based; details: read-out: Drug uptake; in short: as §1
[17] = Drug uptake in Sprague-Dawley rat myocardium at 10 mg/kg, po administered via gavage every 24 hrs measured at 1 hr post last dose by LC-MS/MS analysis; format: ADME, organism-based; details: read-out: Drug uptake; in short: as §1
[18] = Plasma concentration in Sprague-Dawley rat at 10 mg/kg, po administered via gavage every 24 hrs measured at 8 hrs post last dose by LC-MS/MS analysis; format: ADME, organism-based; in short: as §1
[19] = AUC (0 to 24 hrs) in BALB/c mouse plasma at 10 mg/kg, po administered via gavage every 24 hrs for 7 days measured post last dose by LC-MS/MS analysis; format: ADME, organism-based; set-up: dose 10 mg/kg, time < 24 hr, route oral; in short: as §2
[20] = Ratio of drug level in myocardium to plasma in Sprague-Dawley rat at 10 mg/kg, po administered via gavage every 24 hrs measured at 8 hrs post dose by LC-MS/MS analysis; format: ADME, organism-based; details: myocardium and plasma; in short: as §1
[21] = Drug uptake in BALB/c mouse myocardium at 10 mg/kg, po administered via gavage every 24 hrs for 7 days measured 8 hrs post last dose by LC-MS/MS analysis; format: ADME, organism-based; details: read-out: Drug uptake; in short: as §2
[22] = Plasma concentration in Sprague-Dawley rat at 10 mg/kg, po administered via gavage every 24 hrs measured at 4 hrs post last dose by LC-MS/MS analysis; format: ADME, organism-based; in short: as §1
[23] = Drug uptake in BALB/c mouse myocardium at 10 mg/kg, po administered via gavage every 24 hrs for 7 days measured 4 hrs post last dose by LC-MS/MS analysis; format: ADME, organism-based; details: read-out: Drug uptake; in short: as §2
Heart [24] = experiment: Cardioprotective activity in Langendorff perfused C57BL/6 mouse heart assessed as increase in cardiac relaxation at 2 uM perfused for 30 mins in presence of high fat relative to control; format: functional; in short: as §3
[25] = Ratio of drug level in myocardium to plasma in BALB/c mouse at 10 mg/kg, po administered via gavage every 24 hrs for 7 days measured 4 hrs post last dose by LC-MS/MS analysis; format: ADME, organism-based; details: myocardium and plasma; in short: as §2
[26] = Plasma concentration in BALB/c mouse at 10 mg/kg, po administered via gavage every 24 hrs for 7 days measured at 1 hr post last dose by LC-MS/MS analysis; format: ADME, organism-based; in short: as §2
Heart [27] = experiment: Cardioprotective activity against Langendorff perfused C57BL/6 mouse heart assessed as lusitropic effect at 2 uM measured for 40 mins reperfusion period in presence of high fat; format: functional, tissue-based; in short: as §3

Stability [1]: Stable
half-life at 3 µM [2]: 2.07 h
half-life at 3 µM [3]: 3 min
SMILES: C1CCC(C(CC2CCCCN2)C2CC2)CC1 (configuration not stated)

IC50 [4]: 14 µM
half-life at 3 µM [2]: 1.08 h
half-life at 3 µM [3]: 11 min
SMILES: C1CCC(C(C[C@@H]2CCCCN2)C2CCCCC2)CC1

IC50 [4]: 11 µM
Stability [1]: Stable
half-life at 5 µM (CYP2D6): 16 min
half-life at 3 µM [2]: > 2.5 h
half-life at 3 µM [3]: 19 min
SMILES: C1CCC(C(CC2CCCCN2)C2CCCC2)CC1 (configuration not stated)

concentration at 2 h [5]: 113 ng/mL
concentration at 1 h [6]: 99.9 ng/mL
IC50 [4]: 11 µM
concentration at 4 h [7]: 28.3 ng/mL
Kp at 8 h [8]: 4.8
concentration at 1 h [9]: 664 ng/mL
Kp at 1 h [10]: 5.7
Kp [11]: 2.4
concentration at 8 h [12]: 6 ng/mL
Kp at 1 h [13]: 19
AUC at 24 h [14]: 2110 ng·h/mL
concentration at 8 h [16]: 361 ng/mL
concentration at 1 h [17]: 1900 ng/mL
concentration at 8 h [18]: 31.4 ng/mL
AUC at 24 h [19]: 876 ng·h/mL
Kp at 8 h [20]: 11.5
concentration at 8 h [21]: 29.2 ng/mL
concentration at 4 h [22]: 97.4 ng/mL
concentration at 4 h [23]: 126 ng/mL
Kp at 4 h [25]: 4.9
concentration at 1 h [26]: 116 ng/mL
half-life at 5 µM (CYP2D6): 14 min
half-life at 3 µM [2]: 1.67 h
half-life at 3 µM [3]: 21 min
SMILES: C1CCC(C(CC2CCCCN2)C2CCCCC2)CC1 (racemic) [PERHEXILINE]
fold change (FC) (Heart [15]): 2.1
fold change (FC) (Heart [24]): 3.2

IC50 [4]: 1.2 µM
SMILES: CC(C)(COP(=O)(O)OP(=O)(O)OC[C@H]1O[C@@H](n2cnc3c(N)ncnc32)[C@H](O)[C@@H]1OP(=O)(O)O)[C@@H](O)C(=O)NCCC(=O)NCCSC(=O)CC(=O)O [MALONYL-COENZYME A]

IC50 [4]: 215 µM
Stability [1]: Stable
half-life at 3 µM [2]: > 2.5 h
half-life at 3 µM [3]: 35 min
SMILES: FC1(F)CCCC(C(CC2CCCCN2)C2CCCCC2)C1 (configuration not stated)

IC50 [4]: 715 µM
Stability [1]: Stable
half-life at 5 µM (CYP2D6): 7 min
half-life at 3 µM [2]: 1.4 h
half-life at 3 µM [3]: 31 min
SMILES: C1CCC(C(CC2CCCCN2)C2CCOCC2)CC1 (configuration not stated)

Stability [1]: Stable
half-life at 3 µM [2]: 0.933 h
half-life at 3 µM [3]: 4 min
SMILES: c1ccc(C(CC2CCCCN2)C2CCCCC2)cc1 (configuration not stated)

SMILES: C1CCC(C(CC2CCCCN2)C2CCCCC2)CC1 (racemic)
Activity (Heart [27]): Active

IC50 [4]: 475 µM
SMILES: OC1CCC(C(CC2CCCCN2)C2CCCCC2)CC1 (configuration not stated)

IC50 [4]: 88 µM
Stability [1]: Stable
half-life at 5 µM (CYP2D6): > 150 min
half-life at 3 µM [2]: > 66.7 h
half-life at 3 µM [3]: > 1500 min
SMILES: FC1(F)CCC(C(CC2CCCCN2)C2CCC(F)(F)CC2)CC1 (configuration not stated)
